Data: ChEMBL document CHEMBL1130090, “Antitumor agents. 174. 2',3',4',5,6,7-Substituted 2-phenyl-1,8-naphthyridin-4-ones: their synthesis, cytotoxicity, and inhibition of tubulin polymerization” (J Med Chem, 1997)

The compounds below were run on 786-0 (assay: Concentration which reduced cell growth to 50 % of level against 786-0 renal cancer line). Settings: Homo sapiens.
Assay type: functional

SMILES | GI50 [µM]
Cc1ccc2c(O)cc(-c3ccc(Cl)cc3)nc2n1 | 6.31
Oc1cc(-c2ccc(F)cc2)nc2ncc(Cl)cc12 | 32.4
Cc1cnc2nc(-c3ccc(Cl)cc3)cc(O)c2c1 | 6.31
COc1ccc(-c2cc(O)c3ccc(C)nc3n2)cc1 | > 100
COc1ccccc1-c1cc(O)c2c(C)cc(C)nc2n1 | > 100
Cc1cnc2nc(-c3ccc(F)cc3)cc(O)c2c1 | 32.4
COc1cccc(-c2cc(O)c3cc(C)cnc3n2)c1 | 0.0372
COc1cccc(-c2cc(O)c3cc(Cl)cnc3n2)c1 | 0.427

These compounds were tested on U-251 (assay: Concentration which reduced cell growth to 50 % of U251 cancer line). Settings: Homo sapiens.
Assay type: functional

SMILES | GI50 [µM]
Cc1ccc2c(O)cc(-c3ccc(Cl)cc3)nc2n1 | 4.79
Oc1cc(-c2ccc(F)cc2)nc2ncc(Cl)cc12 | 29.5
Cc1cnc2nc(-c3ccc(Cl)cc3)cc(O)c2c1 | 3.02
COc1ccc(-c2cc(O)c3ccc(C)nc3n2)cc1 | > 100
COc1ccccc1-c1cc(O)c2c(C)cc(C)nc2n1 | > 100
Cc1cnc2nc(-c3ccc(F)cc3)cc(O)c2c1 | 25.1
COc1cccc(-c2cc(O)c3cc(C)cnc3n2)c1 | 0.0447
COc1cccc(-c2cc(O)c3cc(Cl)cnc3n2)c1 | 0.2

Each compound was assayed on HL-60 (assay: Concentration which reduced cell growth to 50 % of level against HL-60 (TB) leukemia cell line). Settings: Homo sapiens.
Assay type: functional

SMILES | GI50 [nM]
Cc1ccc2c(O)cc(-c3ccc(Cl)cc3)nc2n1 | 2950
Oc1cc(-c2ccc(F)cc2)nc2ncc(Cl)cc12 | 3890
Cc1cnc2nc(-c3ccc(Cl)cc3)cc(O)c2c1 | 2240
COc1ccc(-c2cc(O)c3ccc(C)nc3n2)cc1 | > 100000
COc1ccccc1-c1cc(O)c2c(C)cc(C)nc2n1 | 30200
Cc1cnc2nc(-c3ccc(F)cc3)cc(O)c2c1 | 2400
COc1cccc(-c2cc(O)c3cc(C)cnc3n2)c1 | 19.1
COc1cccc(-c2cc(O)c3cc(Cl)cnc3n2)c1 | 26.9

What follows are compounds tested on Tumor Cell line (assay: Cytotoxic effect in human tumor cell lines, tested by the National Cancer Institute). Settings: read-out: Average LogGI50 (converted).
Assay type: functional

SMILES | GI50 [µM]
Cc1ccc2c(O)cc(-c3ccc(Cl)cc3)nc2n1 | 4.9
Oc1cc(-c2ccc(F)cc2)nc2ncc(Cl)cc12 | 21.9
Cc1cnc2nc(-c3ccc(Cl)cc3)cc(O)c2c1 | 3.72
COc1ccc(-c2cc(O)c3ccc(C)nc3n2)cc1 | 91.2
COc1ccccc1-c1cc(O)c2c(C)cc(C)nc2n1 | 57.5
Cc1cnc2nc(-c3ccc(F)cc3)cc(O)c2c1 | 26.3
COc1cccc(-c2cc(O)c3cc(C)cnc3n2)c1 | 0.0955
COc1cccc(-c2cc(O)c3cc(Cl)cnc3n2)c1 | 0.0977

The compounds below were run on HCT-116 (assay: Concentration which reduced cell growth to 50 % of level against HCT116 colon cancer cell line). Settings: Homo sapiens.
Assay type: functional

SMILES | GI50 [µM]
Cc1ccc2c(O)cc(-c3ccc(Cl)cc3)nc2n1 | 3.31
Oc1cc(-c2ccc(F)cc2)nc2ncc(Cl)cc12 | 17
Cc1cnc2nc(-c3ccc(Cl)cc3)cc(O)c2c1 | 2.82
COc1ccc(-c2cc(O)c3ccc(C)nc3n2)cc1 | > 100
COc1ccccc1-c1cc(O)c2c(C)cc(C)nc2n1 | 74.1
Cc1cnc2nc(-c3ccc(F)cc3)cc(O)c2c1 | 24
COc1cccc(-c2cc(O)c3cc(C)cnc3n2)c1 | 0.0224
COc1cccc(-c2cc(O)c3cc(Cl)cnc3n2)c1 | 0.12

These compounds were tested on SF-295 (assay: Concentration which reduced cell growth to 50 % of level against SF-295 CNS cancer line). Settings: Homo sapiens.
Assay type: functional

SMILES | GI50 [µM]
Cc1ccc2c(O)cc(-c3ccc(Cl)cc3)nc2n1 | 4.57
Oc1cc(-c2ccc(F)cc2)nc2ncc(Cl)cc12 | 21.4
Cc1cnc2nc(-c3ccc(Cl)cc3)cc(O)c2c1 | 2.4
COc1ccc(-c2cc(O)c3ccc(C)nc3n2)cc1 | 89.1
COc1ccccc1-c1cc(O)c2c(C)cc(C)nc2n1 | 53.7
Cc1cnc2nc(-c3ccc(F)cc3)cc(O)c2c1 | 29.5
COc1cccc(-c2cc(O)c3cc(C)cnc3n2)c1 | 0.0372
COc1cccc(-c2cc(O)c3cc(Cl)cnc3n2)c1 | 0.0603

The compounds below were run against Tubulin beta chain (Bos taurus, UniProt Q6B856) (assay: Inhibition of bovine tubulin polymerization). Settings: not given.
Assay type: functional

Tubulin beta chain, sequence (Q6B856 whole entry): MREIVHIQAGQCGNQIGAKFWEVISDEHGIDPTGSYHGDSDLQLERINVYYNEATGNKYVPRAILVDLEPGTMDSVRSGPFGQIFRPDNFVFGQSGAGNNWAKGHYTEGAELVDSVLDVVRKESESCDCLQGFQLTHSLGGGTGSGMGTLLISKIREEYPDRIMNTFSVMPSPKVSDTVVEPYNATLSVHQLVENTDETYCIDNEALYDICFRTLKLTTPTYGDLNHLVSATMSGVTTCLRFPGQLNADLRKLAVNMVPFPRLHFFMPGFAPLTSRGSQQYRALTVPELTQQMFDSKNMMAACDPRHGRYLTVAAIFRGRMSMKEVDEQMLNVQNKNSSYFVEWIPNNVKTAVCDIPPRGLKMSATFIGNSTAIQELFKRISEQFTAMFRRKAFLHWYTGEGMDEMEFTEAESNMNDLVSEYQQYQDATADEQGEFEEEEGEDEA

SMILES | IC50 [µM]
Cc1ccc2c(O)cc(-c3ccc(Cl)cc3)nc2n1 | 11
Oc1cc(-c2ccc(F)cc2)nc2ncc(Cl)cc12 | 16
Cc1cnc2nc(-c3ccc(Cl)cc3)cc(O)c2c1 | 2
COc1ccc(-c2cc(O)c3ccc(C)nc3n2)cc1 | > 40
COc1ccccc1-c1cc(O)c2c(C)cc(C)nc2n1 | > 40
Cc1cnc2nc(-c3ccc(F)cc3)cc(O)c2c1 | 20
COc1cccc(-c2cc(O)c3cc(C)cnc3n2)c1 | 0.8
COc1cccc(-c2cc(O)c3cc(Cl)cnc3n2)c1 | 0.73

These compounds were tested on MDA-N (assay: Concentration which reduced cell growth to 50 % of level against MDA-N breast cancer line). Settings: Homo sapiens.
Assay type: functional

SMILES | GI50 [nM]
Cc1ccc2c(O)cc(-c3ccc(Cl)cc3)nc2n1 | 1000
Oc1cc(-c2ccc(F)cc2)nc2ncc(Cl)cc12 | 2950
Cc1cnc2nc(-c3ccc(Cl)cc3)cc(O)c2c1 | 562
COc1ccc(-c2cc(O)c3ccc(C)nc3n2)cc1 | 55000
COc1ccccc1-c1cc(O)c2c(C)cc(C)nc2n1 | 33100
Cc1cnc2nc(-c3ccc(F)cc3)cc(O)c2c1 | 3020
COc1cccc(-c2cc(O)c3cc(C)cnc3n2)c1 | < 10
COc1cccc(-c2cc(O)c3cc(Cl)cnc3n2)c1 | 31.6

Each compound was assayed against Tubulin alpha chain (Sus scrofa) (UniProt P02550) (assay: Inhibition of colchicine binding and evaluated only when polymerization IC50 <=1 uM). Settings: not given.
Assay type: functional
Method in brief: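 Electrophoretically homogeneous bovine brain tubulin (1.0 µM) incubated 20 min at 37 °C with 5.0 µM [3H]colchicine and 5.0 µM inhibitor in 1.0 M monosodium glutamate (pH 6.6), 1 mM MgCl2, 0.1 mM GTP, 5% (v/v) DMSO. Mixtures filtered through two stacked DEAE-cellulose filters and washed with water. Bound radioactivity counted by liquid scintillation.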

Tubulin alpha chain (Sus scrofa), sequence (P02550 whole entry, looked up): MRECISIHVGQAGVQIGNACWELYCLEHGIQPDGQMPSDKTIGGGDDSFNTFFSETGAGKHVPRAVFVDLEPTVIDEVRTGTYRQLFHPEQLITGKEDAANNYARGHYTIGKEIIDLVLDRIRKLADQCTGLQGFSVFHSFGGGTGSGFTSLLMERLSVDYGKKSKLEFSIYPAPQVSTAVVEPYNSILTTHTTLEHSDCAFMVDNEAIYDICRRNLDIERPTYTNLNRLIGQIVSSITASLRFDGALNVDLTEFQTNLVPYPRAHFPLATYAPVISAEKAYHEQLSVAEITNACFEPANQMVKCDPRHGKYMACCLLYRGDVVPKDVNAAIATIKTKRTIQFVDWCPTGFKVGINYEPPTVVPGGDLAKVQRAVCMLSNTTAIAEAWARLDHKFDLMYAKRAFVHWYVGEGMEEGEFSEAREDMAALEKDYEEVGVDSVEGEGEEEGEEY

SMILES | inhibition [%]
COc1cccc(-c2cc(O)c3cc(C)cnc3n2)c1 | 31
COc1cccc(-c2cc(O)c3cc(Cl)cnc3n2)c1 | 35

These compounds were tested on SK-MEL-5 (assay: Concentration which reduced cell growth to 50 % of level against SK-MEL-5 melanoma cell line). Settings: Homo sapiens.
Assay type: functional

SMILES | GI50 [µM]
Cc1ccc2c(O)cc(-c3ccc(Cl)cc3)nc2n1 | 4.37
Oc1cc(-c2ccc(F)cc2)nc2ncc(Cl)cc12 | 6.61
Cc1cnc2nc(-c3ccc(Cl)cc3)cc(O)c2c1 | 2.19
COc1ccc(-c2cc(O)c3ccc(C)nc3n2)cc1 | 47.9
COc1ccccc1-c1cc(O)c2c(C)cc(C)nc2n1 | 33.9
Cc1cnc2nc(-c3ccc(F)cc3)cc(O)c2c1 | 21.9
COc1cccc(-c2cc(O)c3cc(C)cnc3n2)c1 | 0.0257
COc1cccc(-c2cc(O)c3cc(Cl)cnc3n2)c1 | 0.126

What follows are compounds tested on NCI-H460 (assay: Concentration which reduced cell growth to 50 % of level against NCI-H460 non -small-cell lung cancer cell line). Settings: Homo sapiens.
Assay type: functional

SMILES | GI50 [µM]
Cc1ccc2c(O)cc(-c3ccc(Cl)cc3)nc2n1 | 4.47
Oc1cc(-c2ccc(F)cc2)nc2ncc(Cl)cc12 | 30.2
Cc1cnc2nc(-c3ccc(Cl)cc3)cc(O)c2c1 | 3.89
COc1ccc(-c2cc(O)c3ccc(C)nc3n2)cc1 | > 100
COc1ccccc1-c1cc(O)c2c(C)cc(C)nc2n1 | 70.8
Cc1cnc2nc(-c3ccc(F)cc3)cc(O)c2c1 | 33.9
COc1cccc(-c2cc(O)c3cc(C)cnc3n2)c1 | 0.0437
COc1cccc(-c2cc(O)c3cc(Cl)cnc3n2)c1 | 0.0631

What follows are compounds tested on PC-3 (assay: Concentration which reduced cell growth to 50 % of level against PC-3 prostate cancer line). Settings: Homo sapiens.
Assay type: functional

SMILES | GI50 [nM]
Cc1ccc2c(O)cc(-c3ccc(Cl)cc3)nc2n1 | 1660
Oc1cc(-c2ccc(F)cc2)nc2ncc(Cl)cc12 | 21900
Cc1cnc2nc(-c3ccc(Cl)cc3)cc(O)c2c1 | 1150
COc1ccc(-c2cc(O)c3ccc(C)nc3n2)cc1 | > 100000
COc1ccccc1-c1cc(O)c2c(C)cc(C)nc2n1 | 47900
Cc1cnc2nc(-c3ccc(F)cc3)cc(O)c2c1 | 25700
COc1cccc(-c2cc(O)c3cc(C)cnc3n2)c1 | 42.7
COc1cccc(-c2cc(O)c3cc(Cl)cnc3n2)c1 | 138

What follows are compounds tested on MDA-MB-435 (assay: Concentration which reduced cell growth to 50 % of level against MDA-MB-435 breast cancer line). Settings: Homo sapiens.
Assay type: functional

SMILES | GI50 [nM]
Cc1ccc2c(O)cc(-c3ccc(Cl)cc3)nc2n1 | 912
Oc1cc(-c2ccc(F)cc2)nc2ncc(Cl)cc12 | 2570
Cc1cnc2nc(-c3ccc(Cl)cc3)cc(O)c2c1 | 603
COc1ccc(-c2cc(O)c3ccc(C)nc3n2)cc1 | 42700
COc1ccccc1-c1cc(O)c2c(C)cc(C)nc2n1 | 32400
Cc1cnc2nc(-c3ccc(F)cc3)cc(O)c2c1 | 2630
COc1cccc(-c2cc(O)c3cc(C)cnc3n2)c1 | < 10
COc1cccc(-c2cc(O)c3cc(Cl)cnc3n2)c1 | 32.4

Each compound was assayed on OVCAR-3 (assay: Concentration which reduced cell growth to 50 % of level against OVCAR-3 ovarian cancer line). Settings: Homo sapiens.
Assay type: functional

SMILES | GI50 [nM]
Cc1ccc2c(O)cc(-c3ccc(Cl)cc3)nc2n1 | 2570
Oc1cc(-c2ccc(F)cc2)nc2ncc(Cl)cc12 | 17400
Cc1cnc2nc(-c3ccc(Cl)cc3)cc(O)c2c1 | 2240
COc1ccc(-c2cc(O)c3ccc(C)nc3n2)cc1 | > 100000
COc1ccccc1-c1cc(O)c2c(C)cc(C)nc2n1 | 64600
Cc1cnc2nc(-c3ccc(F)cc3)cc(O)c2c1 | 22400
COc1cccc(-c2cc(O)c3cc(C)cnc3n2)c1 | 41.7
COc1cccc(-c2cc(O)c3cc(Cl)cnc3n2)c1 | 490
